The values below come from ChEMBL document CHEMBL4411287, “Discovery and optimization of a series of 3-substituted indazole derivatives as multi-target kinase inhibitors for the treatment of lung squamous cell carcinoma” (Eur J Med Chem, 2019).

As a reminder, the inhibition is the percentage by which the read-out fell short of the control. In general, IC50 refers to the point on the concentration scale where inhibition reaches its midpoint. Read a high IC50 as weaker potency.

Experiment [1] has as its target Vascular endothelial growth factor receptor 1 (Homo sapiens) (UniProt P17948). Briefly: Inhibition of VEGFR1 (unknown origin) at 1000 nM relative to control. The method in brief:
(§1)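 ELISA with purified recombinant kinase on plates precoated with poly(Glu,Tyr) 4:1 at 20 µg/mL. ATP 10 µM in HEPES pH 7.4 buffer with MgCl2, MnCl2, Na3VO4 and DTT. Run 60 min at 37 °C. Detected with anti-phosphotyrosine PY99, HRP secondary antibody and o-phenylenediamine, read at 490 nm. Inhibition % = [1 − A490/A490 control]×100. 1% DMSO as negative control.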

The target in experiment [2] is T1, Ephrin type-B receptor 2 (Homo sapiens) (UniProt P29323).
T1 sequence (whole entry): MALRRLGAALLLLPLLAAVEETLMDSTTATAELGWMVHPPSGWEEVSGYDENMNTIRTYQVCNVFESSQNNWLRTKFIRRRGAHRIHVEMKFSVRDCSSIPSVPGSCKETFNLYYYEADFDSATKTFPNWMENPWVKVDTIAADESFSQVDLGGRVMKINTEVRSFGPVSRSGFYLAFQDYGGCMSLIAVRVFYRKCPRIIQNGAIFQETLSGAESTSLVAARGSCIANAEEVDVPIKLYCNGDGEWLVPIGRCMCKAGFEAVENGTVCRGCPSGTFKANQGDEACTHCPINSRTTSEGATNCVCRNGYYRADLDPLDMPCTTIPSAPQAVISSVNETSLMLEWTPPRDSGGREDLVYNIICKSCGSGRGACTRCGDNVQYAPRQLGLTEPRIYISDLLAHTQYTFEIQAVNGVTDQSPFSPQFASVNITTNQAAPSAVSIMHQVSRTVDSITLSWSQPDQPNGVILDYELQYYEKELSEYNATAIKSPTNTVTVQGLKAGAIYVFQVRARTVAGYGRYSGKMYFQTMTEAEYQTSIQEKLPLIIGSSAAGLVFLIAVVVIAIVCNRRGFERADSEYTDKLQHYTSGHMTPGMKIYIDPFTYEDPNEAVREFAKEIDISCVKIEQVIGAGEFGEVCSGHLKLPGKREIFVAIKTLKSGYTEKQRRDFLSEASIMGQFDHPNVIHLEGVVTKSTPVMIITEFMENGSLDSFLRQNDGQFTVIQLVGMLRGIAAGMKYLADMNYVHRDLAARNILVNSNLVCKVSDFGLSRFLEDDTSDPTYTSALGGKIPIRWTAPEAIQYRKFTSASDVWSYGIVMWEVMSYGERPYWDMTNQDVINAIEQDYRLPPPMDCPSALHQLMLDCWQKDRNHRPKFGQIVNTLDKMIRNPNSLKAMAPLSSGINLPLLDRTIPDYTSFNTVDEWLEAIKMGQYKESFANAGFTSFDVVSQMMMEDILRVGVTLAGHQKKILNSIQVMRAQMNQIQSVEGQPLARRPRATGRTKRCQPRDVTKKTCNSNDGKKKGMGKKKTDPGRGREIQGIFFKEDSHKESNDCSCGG
Briefly: Inhibition of EPH-B2 (unknown origin) at 100 nM relative to control. The method in brief: (§2)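 Purified recombinant kinase domains run in ELISA on precoated poly(Glu,Tyr) 4:1 (20 µg/mL) with 10 µM ATP in 50 mM HEPES pH 7.4, 50 mM MgCl2, 0.5 mM MnCl2, 0.2 mM Na3VO4, 1 mM DTT; 1% DMSO control; 60 min at 37 °C. Phosphotyrosine read by PY99 antibody, HRP anti-mouse IgG, OPD/H2O2 at 490 nm; inhibition = [1−A490/A490control]×100%; two separate experiments.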

In experiment [3] the target is Tyrosine-protein kinase JAK2 (Homo sapiens) (UniProt O60674). Put plainly: Inhibition of JAK2 (unknown origin) at 10 nM relative to control. Summed up: as §2
Tyrosine-protein kinase JAK2 (Homo sapiens), sequence (O60674 whole entry): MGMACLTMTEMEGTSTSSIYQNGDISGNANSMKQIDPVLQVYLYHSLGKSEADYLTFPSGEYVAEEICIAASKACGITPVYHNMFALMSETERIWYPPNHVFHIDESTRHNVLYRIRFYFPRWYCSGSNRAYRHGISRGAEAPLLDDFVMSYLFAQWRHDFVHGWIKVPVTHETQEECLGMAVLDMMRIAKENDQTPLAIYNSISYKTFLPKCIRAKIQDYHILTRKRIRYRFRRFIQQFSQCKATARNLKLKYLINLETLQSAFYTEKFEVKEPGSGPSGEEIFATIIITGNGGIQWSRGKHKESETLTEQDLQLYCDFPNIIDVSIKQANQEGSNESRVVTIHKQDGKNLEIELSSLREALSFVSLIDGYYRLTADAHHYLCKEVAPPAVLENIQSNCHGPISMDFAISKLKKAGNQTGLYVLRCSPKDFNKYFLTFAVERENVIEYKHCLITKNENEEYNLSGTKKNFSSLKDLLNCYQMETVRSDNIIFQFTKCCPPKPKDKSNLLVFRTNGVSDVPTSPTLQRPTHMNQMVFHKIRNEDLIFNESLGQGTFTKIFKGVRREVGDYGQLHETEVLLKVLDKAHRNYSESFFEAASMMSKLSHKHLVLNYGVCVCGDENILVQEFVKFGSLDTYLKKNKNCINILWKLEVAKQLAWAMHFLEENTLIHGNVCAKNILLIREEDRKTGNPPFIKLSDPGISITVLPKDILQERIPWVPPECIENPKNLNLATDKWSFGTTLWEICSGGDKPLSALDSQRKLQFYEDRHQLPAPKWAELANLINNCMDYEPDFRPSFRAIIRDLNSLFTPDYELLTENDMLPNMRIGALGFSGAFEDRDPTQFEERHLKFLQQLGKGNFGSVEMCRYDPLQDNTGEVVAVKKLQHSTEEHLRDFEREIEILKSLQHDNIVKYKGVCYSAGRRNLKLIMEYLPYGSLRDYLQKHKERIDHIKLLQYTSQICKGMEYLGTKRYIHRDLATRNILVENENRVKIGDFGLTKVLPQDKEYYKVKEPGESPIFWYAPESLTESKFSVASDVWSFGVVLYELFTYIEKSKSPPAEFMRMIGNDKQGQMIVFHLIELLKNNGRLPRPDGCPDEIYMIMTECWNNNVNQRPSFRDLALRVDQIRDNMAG
Experiment [4] has the same target. Briefly: Inhibition of JAK2 (unknown origin) at 100 nM relative to control. Summed up: as §2
In experiment [5] the target is Angiopoietin-1 receptor (Homo sapiens) (UniProt Q02763). Briefly: Inhibition of Tie-2 (unknown origin) at 1000 nM relative to control. The method in brief: as §1
Experiment [6] deals with Ephrin type-A receptor 2 (Homo sapiens) (UniProt P29317). Briefly: Inhibition of EPH-A2 (unknown origin) at 10 nM relative to control. Summed up:
as §2

In experiment [7] the target is Cyclin-dependent kinase 1 (Homo sapiens) (UniProt P06493). Briefly: Inhibition of CDK1 (unknown origin) at 1000 nM relative to control.
Cyclin-dependent kinase 1 (Homo sapiens), sequence (P06493 whole entry, looked up): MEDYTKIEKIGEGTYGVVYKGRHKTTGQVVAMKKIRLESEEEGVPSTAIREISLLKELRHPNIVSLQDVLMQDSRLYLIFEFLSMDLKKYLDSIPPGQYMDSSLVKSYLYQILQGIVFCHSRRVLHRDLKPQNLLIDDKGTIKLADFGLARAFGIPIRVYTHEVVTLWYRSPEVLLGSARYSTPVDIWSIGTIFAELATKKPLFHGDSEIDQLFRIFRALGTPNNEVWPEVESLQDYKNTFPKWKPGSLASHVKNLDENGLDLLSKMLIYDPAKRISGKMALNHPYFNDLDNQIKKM
Experiment [8] deals with NCI-H1581. Briefly: Antitumor activity against human NCI-H1581 cells xenografted in nude mouse assessed as tumor growth inhibition at 20 mg/kg, po qd for 7 to 10 days relative to control. Type of experiment: functional. The following applies: read-out: TGI. Summed up:
(§3)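 Female nude mice, 4-6 weeks old. NCI-H1581 cells (5×10^6 in 200 µL) injected s.c., grown to 700-800 mm³, then 1-mm³ fragments implanted s.c. by trocar. At 100-150 mm³ animals were randomized (vehicle n=12, treated n=6) and dosed orally once daily for 7 days. Tumours measured twice weekly, volume = length×width²/2. TGI calculated from change in tumour volume versus vehicle on the final day, with Student's t-test.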
(In general: A xenograft is tissue or cells of one species grown in another, often human tumour cells in immunodeficient mice.)

Experiment [9] has as its system NCI-H1581. Put plainly: Antitumor activity against human NCI-H1581 cells xenografted in nude mouse assessed as tumor growth inhibition at 10 mg/kg, po qd for 7 to 10 days relative to control. Particulars: read-out: TGI. Type of experiment: functional. Summed up:
as §3

For experiment [10], the target named is Vascular endothelial growth factor receptor 2 (Homo sapiens) (UniProt P35968). Put plainly: Inhibition of VEGFR2 (unknown origin) at 10 nM relative to control. Summed up:
as §1

Experiment [11] has as its target Tyrosine-protein kinase BTK (Homo sapiens) (UniProt Q06187). Briefly: Inhibition of BTK (unknown origin) at 10 nM relative to control.
Experiment [12] addresses Fibroblast growth factor receptor 2 (Homo sapiens) (UniProt P21802). Put plainly: Inhibition of FGFR2 (unknown origin) at 100 nM relative to control. The method in brief:
as §2

Experiment [13] has as its target Hepatocyte growth factor receptor (Homo sapiens) (UniProt P08581). Briefly: Inhibition of c-Met (unknown origin) at 10 nM relative to control. The method in brief:
as §1

Experiment [14] addresses Epidermal growth factor receptor (Homo sapiens) (UniProt P00533). Put plainly: Inhibition of EGFR (unknown origin) at 100 nM relative to control.
Experiment [15] addresses Focal adhesion kinase 1 (Homo sapiens) (UniProt Q05397). Briefly: Inhibition of FAK (unknown origin) at 1000 nM relative to control. Summed up: as §2
The target in experiment [16] is Tyrosine-protein kinase BTK (Homo sapiens) (UniProt Q06187). Put plainly: Inhibition of BTK (unknown origin) at 100 nM relative to control.
Tyrosine-protein kinase BTK (Homo sapiens), sequence (Q06187 whole entry): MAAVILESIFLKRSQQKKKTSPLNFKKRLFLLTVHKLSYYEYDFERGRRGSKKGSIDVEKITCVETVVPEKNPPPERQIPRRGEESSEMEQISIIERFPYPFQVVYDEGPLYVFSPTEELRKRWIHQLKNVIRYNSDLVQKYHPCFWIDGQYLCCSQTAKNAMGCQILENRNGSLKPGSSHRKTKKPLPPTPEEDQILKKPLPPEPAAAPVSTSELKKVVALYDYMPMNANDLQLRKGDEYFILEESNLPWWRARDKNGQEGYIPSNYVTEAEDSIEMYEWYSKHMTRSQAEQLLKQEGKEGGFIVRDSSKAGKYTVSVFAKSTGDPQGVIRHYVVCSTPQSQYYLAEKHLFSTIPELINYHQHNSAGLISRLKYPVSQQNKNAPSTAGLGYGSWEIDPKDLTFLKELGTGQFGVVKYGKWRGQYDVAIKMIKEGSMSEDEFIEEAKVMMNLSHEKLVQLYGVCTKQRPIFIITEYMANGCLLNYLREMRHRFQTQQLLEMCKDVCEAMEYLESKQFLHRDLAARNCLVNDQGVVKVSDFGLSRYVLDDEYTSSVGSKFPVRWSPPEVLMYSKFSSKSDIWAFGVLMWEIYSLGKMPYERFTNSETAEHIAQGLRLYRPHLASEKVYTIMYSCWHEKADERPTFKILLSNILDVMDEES
Experiment [17] deals with Cyclin-dependent kinase 4 (Homo sapiens) (UniProt P11802). Put plainly: Inhibition of CDK4 (unknown origin) at 100 nM relative to control.
Cyclin-dependent kinase 4 (Homo sapiens), sequence (P11802 whole entry): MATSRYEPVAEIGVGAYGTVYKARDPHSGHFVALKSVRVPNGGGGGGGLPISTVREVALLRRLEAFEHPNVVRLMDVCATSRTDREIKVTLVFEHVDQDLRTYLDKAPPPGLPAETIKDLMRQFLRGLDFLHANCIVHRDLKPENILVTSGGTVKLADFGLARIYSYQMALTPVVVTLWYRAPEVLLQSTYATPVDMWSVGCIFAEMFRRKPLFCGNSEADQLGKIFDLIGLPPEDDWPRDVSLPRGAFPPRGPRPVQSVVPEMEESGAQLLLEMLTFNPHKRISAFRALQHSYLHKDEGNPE
The next experiment has as its system NCI-H716. Put plainly: Antiproliferative activity against FGFR2 amplified human NCI-H716 cells after 72 hrs by CCK8 assay. The following applies: NCI-H716, 72 h. The experiment is classed as functional, cell-based. Summed up: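 Cells seeded at low density in growth medium and compounds added the next day. Incubated 72 h, then proliferation read by sulforhodamine B, MTT or CCK-8. IC50 obtained by four-parameter concentration-response curve fitting.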
On the technique in general: Tetrazolium dyes change colour on reduction, which living cells bring about.

Experiment [18] has as its target Tyrosine-protein kinase JAK1 (Homo sapiens) (UniProt P23458). Briefly: Inhibition of JAK1 (unknown origin) at 1000 nM relative to control. The method in brief: as §2

Epidermal growth factor receptor (Homo sapiens), sequence (P00533 whole entry): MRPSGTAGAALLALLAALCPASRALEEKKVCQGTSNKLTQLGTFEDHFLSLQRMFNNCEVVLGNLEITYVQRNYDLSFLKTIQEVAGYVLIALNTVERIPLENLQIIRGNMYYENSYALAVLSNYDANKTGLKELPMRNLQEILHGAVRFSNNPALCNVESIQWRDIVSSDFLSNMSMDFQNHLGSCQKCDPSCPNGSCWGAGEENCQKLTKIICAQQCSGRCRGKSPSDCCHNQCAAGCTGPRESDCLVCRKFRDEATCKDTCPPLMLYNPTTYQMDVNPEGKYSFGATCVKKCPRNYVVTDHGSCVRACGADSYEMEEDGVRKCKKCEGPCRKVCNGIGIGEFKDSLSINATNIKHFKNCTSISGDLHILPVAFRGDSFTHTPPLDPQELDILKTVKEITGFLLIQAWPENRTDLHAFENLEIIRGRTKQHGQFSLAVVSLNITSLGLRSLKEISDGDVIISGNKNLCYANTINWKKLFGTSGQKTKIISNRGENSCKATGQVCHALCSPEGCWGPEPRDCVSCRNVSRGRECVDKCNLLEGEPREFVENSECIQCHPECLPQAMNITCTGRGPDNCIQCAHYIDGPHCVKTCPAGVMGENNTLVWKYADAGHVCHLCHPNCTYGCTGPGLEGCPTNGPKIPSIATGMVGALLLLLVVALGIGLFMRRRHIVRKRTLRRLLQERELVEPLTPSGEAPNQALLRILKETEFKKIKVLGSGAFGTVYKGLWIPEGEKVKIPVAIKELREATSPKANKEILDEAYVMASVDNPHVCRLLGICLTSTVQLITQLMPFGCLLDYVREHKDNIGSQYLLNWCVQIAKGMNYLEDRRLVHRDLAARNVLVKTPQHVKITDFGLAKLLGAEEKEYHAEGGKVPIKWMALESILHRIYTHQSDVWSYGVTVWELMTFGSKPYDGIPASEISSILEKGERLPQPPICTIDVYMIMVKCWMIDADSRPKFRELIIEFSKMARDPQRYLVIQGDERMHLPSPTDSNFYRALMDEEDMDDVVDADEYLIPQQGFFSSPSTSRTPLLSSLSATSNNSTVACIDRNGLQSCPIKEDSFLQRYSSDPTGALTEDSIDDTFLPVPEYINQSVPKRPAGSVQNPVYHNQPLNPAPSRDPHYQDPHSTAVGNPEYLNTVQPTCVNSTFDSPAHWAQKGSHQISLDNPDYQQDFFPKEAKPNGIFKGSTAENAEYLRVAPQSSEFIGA
Hepatocyte growth factor receptor (Homo sapiens), sequence (P08581 whole entry): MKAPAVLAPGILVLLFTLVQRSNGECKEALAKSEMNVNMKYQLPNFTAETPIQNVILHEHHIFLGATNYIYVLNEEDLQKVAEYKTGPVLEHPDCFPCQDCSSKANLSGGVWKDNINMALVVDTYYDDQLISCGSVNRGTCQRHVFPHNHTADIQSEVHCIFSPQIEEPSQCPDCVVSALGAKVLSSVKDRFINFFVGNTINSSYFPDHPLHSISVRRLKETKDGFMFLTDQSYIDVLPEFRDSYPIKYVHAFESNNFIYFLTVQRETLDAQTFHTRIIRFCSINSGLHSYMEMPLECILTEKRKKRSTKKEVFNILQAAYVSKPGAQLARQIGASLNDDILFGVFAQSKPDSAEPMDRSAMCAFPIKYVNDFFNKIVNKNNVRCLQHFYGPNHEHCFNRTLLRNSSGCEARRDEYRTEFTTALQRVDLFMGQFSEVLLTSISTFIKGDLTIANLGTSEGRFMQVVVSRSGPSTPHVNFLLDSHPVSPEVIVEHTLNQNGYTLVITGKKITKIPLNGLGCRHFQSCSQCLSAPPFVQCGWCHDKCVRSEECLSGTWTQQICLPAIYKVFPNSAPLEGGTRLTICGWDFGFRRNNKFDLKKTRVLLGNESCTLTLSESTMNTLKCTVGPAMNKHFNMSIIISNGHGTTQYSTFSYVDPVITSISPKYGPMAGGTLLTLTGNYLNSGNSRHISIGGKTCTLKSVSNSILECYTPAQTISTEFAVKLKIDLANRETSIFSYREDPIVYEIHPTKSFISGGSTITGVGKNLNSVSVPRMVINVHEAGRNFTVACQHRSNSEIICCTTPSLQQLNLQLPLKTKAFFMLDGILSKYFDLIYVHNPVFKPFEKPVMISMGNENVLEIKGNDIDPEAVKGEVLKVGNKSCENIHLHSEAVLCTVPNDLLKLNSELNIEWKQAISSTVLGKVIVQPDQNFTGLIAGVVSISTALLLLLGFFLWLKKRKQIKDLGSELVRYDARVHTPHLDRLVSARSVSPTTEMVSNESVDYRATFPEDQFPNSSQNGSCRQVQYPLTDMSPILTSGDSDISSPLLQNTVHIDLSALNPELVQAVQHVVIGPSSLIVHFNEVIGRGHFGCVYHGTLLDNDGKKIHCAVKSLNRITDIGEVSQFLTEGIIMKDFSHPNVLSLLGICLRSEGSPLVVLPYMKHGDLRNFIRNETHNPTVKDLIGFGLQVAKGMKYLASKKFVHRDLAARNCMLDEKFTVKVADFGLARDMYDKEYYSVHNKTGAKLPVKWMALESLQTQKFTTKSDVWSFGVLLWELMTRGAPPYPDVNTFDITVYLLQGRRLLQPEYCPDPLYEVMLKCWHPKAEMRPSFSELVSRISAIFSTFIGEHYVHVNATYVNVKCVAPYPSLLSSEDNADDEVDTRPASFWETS

Turning to `Cc1ccc(C(=O)Nc2cccc(C(F)(F)F)c2)cc1-c1ccc2c(-c3cnn(C4CC4)c3)n[nH]c2c1`, the inhibition in experiment [1] was 86.6%; in [2], 76.7%; in [3], 5.4%; in experiment [4], 2.5%; in experiment [5], 83.6%; in experiment [6] it was 86.6%. Further, the inhibition in experiment [7] was 5.6%; in experiment [10], 90.1%; in [11], 32%; in [12], 95%; in experiment [13] it was 0.2%; in experiment [14] it was 33.9%. Also, the inhibition in experiment [15] worked out at 81.7%; in experiment [16], 47.1%; in experiment [17], 6.8%; in experiment [18] it was 31.2%. In addition, in the experiment with NCI-H1581 [8], the inhibition in vivo at 20 mg/kg was 98.1%. Further, the inhibition in vivo at 10 mg/kg in the experiment on NCI-H1581 [9] amounted to 59.7%. The same compound showed a concentration for half-maximal inhibition (IC50) with NCI-H716 of 31.8 nM.
